A selection: hits, their analogues and other compounds. The true share with any hit is near 2.2%.
dFosB act-1 – enhances mouse delta FosB homodimer DNA binding; P13346; purified delta FosB, TAMRA-CDK5 oligo fluorescence polarization; percent of positive-control signal above neutral wells; activation, % at 25 µM; actives 0.99% (n = 340,000);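 active = mean activation above about 17%, with every replicate also reaching it, limit read from the data, passing the limit was not always enough; inconclusive = only one of the two conditions met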
Target sequence (P13346 whole entry, looked up): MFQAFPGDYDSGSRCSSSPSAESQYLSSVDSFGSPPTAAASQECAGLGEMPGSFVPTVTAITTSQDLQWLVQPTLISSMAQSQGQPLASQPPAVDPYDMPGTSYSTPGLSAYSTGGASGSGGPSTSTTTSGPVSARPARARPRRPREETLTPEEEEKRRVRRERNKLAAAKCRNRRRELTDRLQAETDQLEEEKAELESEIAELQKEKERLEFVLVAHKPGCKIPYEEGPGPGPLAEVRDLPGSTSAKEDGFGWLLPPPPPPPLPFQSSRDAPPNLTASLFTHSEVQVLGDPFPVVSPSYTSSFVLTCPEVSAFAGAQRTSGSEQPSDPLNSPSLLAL
S100A4 inh HTS – S100A4-myosin IIA interaction inhibition. S100A4/TAMRA-MyoIIA peptide fluorescence polarization. P26447. actives 0.14% (n = 360,000). inhibition, % at 10.7 µM;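 active = mean inhibition of at least 70% across replicates, with every replicate also reaching that level; inconclusive = mean inhibition reaches 70% but some replicates fall short; inactive = mean inhibition below 70%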
Target sequence (P26447 whole entry, looked up): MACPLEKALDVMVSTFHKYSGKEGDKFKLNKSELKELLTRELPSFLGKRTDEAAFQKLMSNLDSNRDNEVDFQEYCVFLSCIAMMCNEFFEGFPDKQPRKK
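Compound dosing: one dose per compound; test system: human S100A4 monomer with TAMRA-labelled myosin IIA peptide; probe or stimulus: TAMRA-labelled myosin IIA heavy-chain peptide probe, 5 nM; medium: HEPES buffer with Ca2+, pH 7.2; schedule: 5 min incubation before reading; benchmarks: neutral control DMSO, positive control TFP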
CFTR F508del cor – correctors of CFTR F508del function in bronchial epithelial cells. actives 0.36% (n = 350,000). activity (quench increase), % at 7.58 µM. CFBE cells, YFP halide quenching; stimulated with forskolin plus potentiator P3; % fluorescence drop versus neutral controls;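 active = mean added fluorescence quench of at least 8% versus neutral control, with both replicates also reaching 8%; inconclusive = only one of the mean or replicate conditions met; inactive = mean below 8% and not both replicates reaching 8%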;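 also: cells transiently co-express mutant CFTR-F508del with the halide-sensitive YFP; corrector assay measuring rescue of mutant channel to the surface after 24 h compound exposure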
FGF22 binding – FGF22 (human) thermal shift binding; actives 1.5% (n = 340,000); Q9HCT0; recombinant FGF22 thermal shift, SYPRO orange fluorescence; percent of sucrose octasulfate shift, DMSO zero; activity (Tm shift, normalised), % at 9.99 µM;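 active = mean Tm shift, scaled 0 neutral to 100 positive control, at about 1.3% or above, every replicate too, limit read from the data; inconclusive = no clear call, values can overlap the other calls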
Target sequence (Q9HCT0 whole entry, looked up): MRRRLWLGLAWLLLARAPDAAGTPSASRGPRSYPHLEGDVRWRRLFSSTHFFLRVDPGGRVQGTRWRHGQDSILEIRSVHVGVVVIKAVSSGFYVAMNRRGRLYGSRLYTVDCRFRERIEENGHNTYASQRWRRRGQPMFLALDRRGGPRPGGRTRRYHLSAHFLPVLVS
dFosB act-2 – delta FosB (mouse) homodimer activation; activation, % at 24.9 µM; 2,400 tested, under 10 active; shares compounds with dFosB act-1; purified delta FosB, TAMRA-CDK5 oligo fluorescence polarization; normalised: neutral wells 0, positive control 100; AID 588690;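 active = highest replicate activation at or above 34% and every replicate reaching that threshold; inconclusive = meets only one of the two criteria; inactive = meets neither criterion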;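 also: higher polarization means more probe DNA bound by delta FosB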
Numbers without * were called inactive; ? = inconclusive; . = not tested or not shown.

SMILES	dFosB act-1	S100A4 inh HTS	CFTR F508del cor	FGF22 binding	dFosB act-2
CCC(=O)c1cn(CC(=O)Nc2cccc(C)c2C)c2ccccc12	25*	0	-1	0	7
CC(C)(C)C1CCc2c(sc(NC(=O)c3ccncc3)c2C(N)=O)C1 (configuration not stated)	34*	2	-2	0	3
O=C(Nc1ccc2oc(-c3ccncc3)nc2c1)c1ccc2c(c1)OCCO2	46*	6	3	0	0
Cc1ccc(C(=O)NC(NC(=O)c2ccc(C)cc2)C(Cl)Cl)cc1	24*	.	.	.	1
O=C(CN1C(=O)S/C(=C\C=C\c2ccccc2)C1=O)Nc1ccc(O)cc1	61*	.	.	.	8
COc1ccc2oc3cc(NCCN(C)C)ccc3c(=O)c2c1	.	0	6	0	.
O=C(NCCc1ccccc1)C1CCC(CNc2nc(=S)[nH]c3ccccc23)CC1 (configuration not stated)	24*	-2	-1	1	6
COc1ccc(N(CC(=O)N2CCc3ccccc32)S(=O)(=O)c2c(C)n[nH]c2C)cc1	36*	.	.	.	2
Cc1ccc(S(=O)(=O)N2CCOCC2)cc1C(=O)Nc1nc(-c2ccccn2)cs1	-22	-23	3	0	.
O=C(CN1C(=O)c2ccccc2C1=O)Nc1ccccc1	24*	0	1	0	-1
Cc1ccc(CN2C(=O)NC(Cc3c[nH]c4ccccc34)C2=O)cc1 (configuration not stated)	3	.	.	.	.
Cc1cc2ccccc2n2c(SCC(=O)Nc3ccc(S(=O)(=O)N4CCCCC4)cc3)nnc12	-10	.	.	.	.
O=[N+]([O-])c1ccc2[nH]cc(S(=O)(=O)N3CCN(c4cccc(Cl)c4)CC3)c2c1	26*	3	0	0	4
COc1ccc(CC(=O)Nc2ccc(-c3noc(-c4cc(OC)c(OC)c(OC)c4)n3)cc2)cc1	21*	.	.	.	11
Cc1cc(C(=O)N/N=C/c2cccc(OC(=O)c3cccc(Br)c3)c2)n[nH]1	30*	-6	1	0	3
Cn1c(=O)cc(OCCCC(=O)Nc2ccc3c(c2)OCCO3)c2ccccc21	44*	.	.	.	2
COc1ccc(C2C(C(C)=O)=C(O)C(=O)N2CCCn2ccnc2)cc1OC (configuration not stated)	-8	.	.	.	.
O=c1[nH]c(-c2ccc(F)cc2)nc2c1sc(=S)n2-c1ccccc1	24*	-6	.	0	3
O=C(Cc1ccc([N+](=O)[O-])cc1)c1ccccc1	1	1	0	0	.
CNC(=O)c1ccc(-c2ccc(Cl)c(Cl)c2)s1	21*	.	.	.	2
CC(=O)c1cccc(NC(=O)CC2S/C(=N/N=C/c3cccs3)NC2=O)c1 (configuration not stated)	40*	2	-3	0	-6
COc1ccccc1/C=C1\SC(=O)N(CCC(=O)NNC(=O)c2ccccc2Cl)C1=O	21*	.	.	.	2
O=C(Nc1ccc(Cl)c(Cl)c1)c1ccc(Cl)c(Cl)c1	33*	15	-2	0	2
CCOc1ccc(CCN2C(=S)N([C@@H](Cc3ccc(O)cc3)CN3CCCC3CN3C(=S)NC[C@@H]3Cc3ccc(O)cc3)C[C@@H]2CC(C)C)cc1 (some centres not stated)	88*	4	3	0	3
COc1cccc(NC(=O)N2C[C@@H](O)COC[C@@H]3O[C@@H](CC(=O)NC4Cc5ccccc5C4)CC[C@H]32)c1	.	0	1	0	.
SMILES	dFosB act-1	S100A4 inh HTS	CFTR F508del cor	FGF22 binding	dFosB act-2
O=C(Oc1ccc(Cl)c(Cl)c1)C1=CC=CN2CCS(=O)(=O)N=C12	0	-6	3	0	.
Cn1c(SCC(=O)Nc2ccc(F)cc2)nc2c([nH]c3ccccc32)c1=O	21*	2	-3	0	-1
COc1ccc(-c2[nH]ncc2/C=N/NC(=O)c2ccncc2)c(OC)c1	19*	-17	0	0	0
COc1ccccc1NC(=O)C[C@H]1CC[C@H]2[C@@H](COc3ccc(NC(C)=O)cc3C(=O)N2C)O1	.	-5	-5	0	.
COC(=O)[C@H]1[C@H](CO)[C@H]2Cn3c(cccc3=O)[C@H]2N1CC1CCCCC1	.	11	-2	0	.
COc1ccc(/C=C2\Sc3ccc(C(=O)NC4CC4)cc3N(C)C2=O)cc1OC	-26	12	-1	0	.
CN(CC(=O)Nc1ccccc1C(F)(F)F)C(=O)CCc1nc2sc3c(c2c(=O)[nH]1)CCCC3	23*	1	1	0	2
Cc1ccc(NC(=O)Cn2nnc(-c3ccccc3NC(=O)c3cccs3)n2)cc1	48*	.	.	.	6
O=C(CSc1nc2sc3c(c2c(=O)n1-c1ccccc1)CCCC3)NCc1ccco1	52*	2	1	0	8
COc1ccc(CNC(=O)c2cc3c(c(-c4cccc(-c5cccc(C#N)c5)c4)n2)[C@@H](CCO)N([S@](=O)C(C)(C)C)C3)cc1	.	-3	3	1	.
CCc1ccc(NC(=O)Cn2nnc(C(=O)NCCc3ccc(OC)c(OC)c3)c2N)cc1	83*	-7	2	0	1
C[C@@H]1CN([C@H](C)CO)S(=O)(=O)c2ccc(C3=CCCC3)cc2O[C@@H]1CN(C)C(=O)C1CCCCC1	.	9	1	-1	.
C[C@@H]1CCCCO[C@H](CN(C)S(=O)(=O)c2cccs2)[C@H](C)CN([C@@H](C)CO)C(=O)c2cc(N(C)C)ccc2O1	.	3	-2	-1	.
O=C(Cc1ccccc1)NC1CCN(Cc2ccccc2)CC1	3	-3	2	0	.
CO[C@@H]1CN(C)C(=O)c2ccc(NS(=O)(=O)c3ccccc3C)cc2OC[C@@H](C)NC[C@H]1C	.	-36	1	0	.
CC1=NN(c2ccccc2)C(=O)C1N=Nc1ccccc1 (configuration not stated)	-1	3	-2	0	.
Cc1nc(CN2CCC(c3ccccc3)CC2)cc(=O)[nH]1	-3	-4	-1	0	.
O=C(COC(=O)/C=C/c1cccc(Cl)c1Cl)Nc1ccc2[nH]c(=O)[nH]c2c1	35*	0	0	0	3
COc1ccc(CN(C)C[C@@H]2OCCCC[C@@H](C)Oc3ccc(NS(=O)(=O)c4cn(C)cn4)cc3C(=O)N([C@@H](C)CO)C[C@H]2C)cc1	.	8	-2	-1	.
CC(=O)Nc1ccc(NC(=O)CSc2nnc(NC(=O)C3CC3)s2)cc1	28*	6	-1	0	-1
Clc1ccc(-c2nc(-c3ccncc3)no2)c(Cl)c1	3	-1	3	0	.
